Assay results as given in ChEMBL document CHEMBL3763110, “A potent and selective inhibitor targeting human and murine 12/15-LOX” (Bioorg Med Chem, 2016).
pIC50: −log10 of the molar value.

Legend:
[1] = biological target: T1, Polyunsaturated fatty acid lipoxygenase ALOX15 (Homo sapiens, UniProt P16050); test: Inhibition of N-terminal His6-tagged human 12/15-LOX using arachidonic acid as substrate by UV-visible spectrophotometric analysis
T1 sequence (P16050 whole entry): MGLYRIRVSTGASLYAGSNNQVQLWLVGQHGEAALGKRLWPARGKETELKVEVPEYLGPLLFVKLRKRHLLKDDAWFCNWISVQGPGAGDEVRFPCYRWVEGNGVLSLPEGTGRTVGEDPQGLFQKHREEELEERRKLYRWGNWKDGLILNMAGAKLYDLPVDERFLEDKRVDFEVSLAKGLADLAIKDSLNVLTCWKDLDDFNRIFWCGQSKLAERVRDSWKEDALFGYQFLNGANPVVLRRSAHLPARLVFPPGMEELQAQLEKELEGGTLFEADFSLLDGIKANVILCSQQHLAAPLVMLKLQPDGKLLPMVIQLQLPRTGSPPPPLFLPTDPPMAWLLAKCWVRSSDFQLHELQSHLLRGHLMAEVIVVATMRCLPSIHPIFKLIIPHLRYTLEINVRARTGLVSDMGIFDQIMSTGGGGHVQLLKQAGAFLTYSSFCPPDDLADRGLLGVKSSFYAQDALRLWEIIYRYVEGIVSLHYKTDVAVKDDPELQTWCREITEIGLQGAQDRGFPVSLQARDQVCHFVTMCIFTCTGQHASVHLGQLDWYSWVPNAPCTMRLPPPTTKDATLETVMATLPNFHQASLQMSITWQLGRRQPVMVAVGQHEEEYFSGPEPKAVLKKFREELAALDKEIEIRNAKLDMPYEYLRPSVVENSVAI

[2] = biological target: T2, Polyunsaturated fatty acid lipoxygenase ALOX15 (Mus musculus) (UniProt P39654); test: Inhibition of glutamate-induced 12/15-LOX-dependent cell death in mouse HT22 cells assessed as increase in cell survival at 5 uM by LDH release assay; assay type: cell-based; settings: HT-22
T2 sequence (whole entry): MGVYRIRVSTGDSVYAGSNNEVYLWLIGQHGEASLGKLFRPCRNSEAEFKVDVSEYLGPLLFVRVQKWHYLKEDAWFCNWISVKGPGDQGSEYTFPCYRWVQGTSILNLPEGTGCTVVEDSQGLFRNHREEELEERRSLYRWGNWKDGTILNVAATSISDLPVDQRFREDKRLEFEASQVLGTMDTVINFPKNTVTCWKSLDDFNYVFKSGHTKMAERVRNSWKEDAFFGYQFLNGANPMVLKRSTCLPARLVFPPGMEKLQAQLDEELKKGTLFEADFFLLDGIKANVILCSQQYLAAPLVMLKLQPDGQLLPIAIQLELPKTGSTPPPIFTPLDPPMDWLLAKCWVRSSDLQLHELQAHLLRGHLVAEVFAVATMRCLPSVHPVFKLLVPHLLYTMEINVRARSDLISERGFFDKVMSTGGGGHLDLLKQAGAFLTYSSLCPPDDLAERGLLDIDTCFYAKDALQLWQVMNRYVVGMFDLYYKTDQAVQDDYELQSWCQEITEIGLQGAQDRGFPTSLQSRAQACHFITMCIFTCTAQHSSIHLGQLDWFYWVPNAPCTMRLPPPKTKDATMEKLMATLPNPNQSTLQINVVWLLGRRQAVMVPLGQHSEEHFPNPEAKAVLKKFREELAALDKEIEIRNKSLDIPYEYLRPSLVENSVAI
Outline: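 Mouse HT-22 neuronal cells grown in DMEM with 10% FBS and penicillin/streptomycin. Seeded at 1 × 10^4 cells/well and treated 18h later at ~50–70% confluence. Medium was replaced and 5 mM glutamate added with compound at 5, 10 or 20 μM, or DMSO control (max 0.1% final). LDH measured separately in cell extracts and media; % LDH released to medium calculated after background subtraction.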

[3] = biological target: T3, Polyunsaturated fatty acid lipoxygenase ALOX12 (Homo sapiens, UniProt P18054); test: Inhibition of N-terminal His6-tagged human 12-LOX using arachidonic acid as substrate by UV-visible spectrophotometric analysis
T3 sequence (P18054 whole entry): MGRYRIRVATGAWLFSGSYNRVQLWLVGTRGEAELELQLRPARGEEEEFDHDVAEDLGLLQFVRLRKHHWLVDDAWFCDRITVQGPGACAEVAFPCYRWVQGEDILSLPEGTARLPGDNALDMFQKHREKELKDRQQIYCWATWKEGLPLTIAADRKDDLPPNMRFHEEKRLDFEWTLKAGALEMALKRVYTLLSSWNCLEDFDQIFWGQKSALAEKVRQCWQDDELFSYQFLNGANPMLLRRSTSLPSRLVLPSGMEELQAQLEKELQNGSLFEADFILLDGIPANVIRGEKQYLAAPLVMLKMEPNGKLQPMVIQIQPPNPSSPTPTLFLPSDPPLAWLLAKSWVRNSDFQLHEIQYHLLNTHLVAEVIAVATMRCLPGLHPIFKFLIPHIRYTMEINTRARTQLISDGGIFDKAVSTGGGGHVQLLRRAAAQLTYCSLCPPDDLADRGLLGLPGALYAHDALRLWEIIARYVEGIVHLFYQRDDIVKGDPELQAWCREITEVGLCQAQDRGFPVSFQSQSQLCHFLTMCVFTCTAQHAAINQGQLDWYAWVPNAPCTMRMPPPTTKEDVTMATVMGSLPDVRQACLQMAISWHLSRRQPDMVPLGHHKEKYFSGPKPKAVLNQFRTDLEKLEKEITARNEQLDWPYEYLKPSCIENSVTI

[4] = biological target: T4, Polyunsaturated fatty acid lipoxygenase ALOX15 (Homo sapiens) (UniProt P16050)
T4 sequence (whole entry): T1 sequence (P16050 whole entry)

[5] = biological target: T5, Prostaglandin G/H synthase 2 (Homo sapiens, UniProt P35354); test: Inhibition of human COX-2 by UV-visible spectrophotometric analysis
T5 sequence (P35354 whole entry): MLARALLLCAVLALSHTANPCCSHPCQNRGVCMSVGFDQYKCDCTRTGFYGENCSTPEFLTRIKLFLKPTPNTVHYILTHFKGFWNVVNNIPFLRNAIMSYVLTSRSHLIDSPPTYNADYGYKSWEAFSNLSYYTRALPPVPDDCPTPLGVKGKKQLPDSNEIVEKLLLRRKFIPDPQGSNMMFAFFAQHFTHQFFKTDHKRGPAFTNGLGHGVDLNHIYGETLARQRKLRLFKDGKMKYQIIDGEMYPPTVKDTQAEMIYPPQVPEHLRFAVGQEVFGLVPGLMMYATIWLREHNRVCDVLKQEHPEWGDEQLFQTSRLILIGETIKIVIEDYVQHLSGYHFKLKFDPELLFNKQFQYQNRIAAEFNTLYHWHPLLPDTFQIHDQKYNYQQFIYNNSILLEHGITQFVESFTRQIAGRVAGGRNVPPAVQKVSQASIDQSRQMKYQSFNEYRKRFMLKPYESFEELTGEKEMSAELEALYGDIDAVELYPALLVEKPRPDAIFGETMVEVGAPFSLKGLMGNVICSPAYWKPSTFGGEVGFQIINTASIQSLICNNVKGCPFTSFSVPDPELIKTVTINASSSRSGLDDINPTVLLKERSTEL

[6] = biological target: T6, Polyunsaturated fatty acid lipoxygenase ALOX15B (Homo sapiens, UniProt O15296); test: Inhibition of N-terminal His6-tagged human 15-LOX-2 using arachidonic acid as substrate by UV-visible spectrophotometric analysis
T6 sequence (O15296 whole entry): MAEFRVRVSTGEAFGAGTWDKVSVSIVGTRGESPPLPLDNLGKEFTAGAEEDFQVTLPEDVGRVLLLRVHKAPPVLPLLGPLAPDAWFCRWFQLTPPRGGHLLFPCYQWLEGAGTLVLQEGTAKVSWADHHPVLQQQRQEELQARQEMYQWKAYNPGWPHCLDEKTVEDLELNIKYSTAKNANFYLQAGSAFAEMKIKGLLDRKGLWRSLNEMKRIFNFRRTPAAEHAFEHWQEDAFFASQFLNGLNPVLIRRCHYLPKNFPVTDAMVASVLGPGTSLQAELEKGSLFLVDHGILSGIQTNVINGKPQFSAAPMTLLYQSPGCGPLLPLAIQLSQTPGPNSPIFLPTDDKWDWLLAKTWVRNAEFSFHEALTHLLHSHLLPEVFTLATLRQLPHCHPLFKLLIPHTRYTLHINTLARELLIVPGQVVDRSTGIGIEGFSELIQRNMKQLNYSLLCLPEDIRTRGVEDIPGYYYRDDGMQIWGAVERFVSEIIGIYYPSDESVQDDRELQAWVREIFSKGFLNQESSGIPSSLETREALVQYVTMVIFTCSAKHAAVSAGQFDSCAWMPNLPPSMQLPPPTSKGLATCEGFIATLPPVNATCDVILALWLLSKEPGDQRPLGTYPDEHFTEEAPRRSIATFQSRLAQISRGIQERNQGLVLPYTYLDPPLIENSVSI

[7] = biological target: T7, Polyunsaturated fatty acid 5-lipoxygenase (Homo sapiens, UniProt P09917); test: Inhibition of human 5-LOX using arachidonic acid as substrate by UV-visible spectrophotometric analysis
T7 sequence (P09917 whole entry): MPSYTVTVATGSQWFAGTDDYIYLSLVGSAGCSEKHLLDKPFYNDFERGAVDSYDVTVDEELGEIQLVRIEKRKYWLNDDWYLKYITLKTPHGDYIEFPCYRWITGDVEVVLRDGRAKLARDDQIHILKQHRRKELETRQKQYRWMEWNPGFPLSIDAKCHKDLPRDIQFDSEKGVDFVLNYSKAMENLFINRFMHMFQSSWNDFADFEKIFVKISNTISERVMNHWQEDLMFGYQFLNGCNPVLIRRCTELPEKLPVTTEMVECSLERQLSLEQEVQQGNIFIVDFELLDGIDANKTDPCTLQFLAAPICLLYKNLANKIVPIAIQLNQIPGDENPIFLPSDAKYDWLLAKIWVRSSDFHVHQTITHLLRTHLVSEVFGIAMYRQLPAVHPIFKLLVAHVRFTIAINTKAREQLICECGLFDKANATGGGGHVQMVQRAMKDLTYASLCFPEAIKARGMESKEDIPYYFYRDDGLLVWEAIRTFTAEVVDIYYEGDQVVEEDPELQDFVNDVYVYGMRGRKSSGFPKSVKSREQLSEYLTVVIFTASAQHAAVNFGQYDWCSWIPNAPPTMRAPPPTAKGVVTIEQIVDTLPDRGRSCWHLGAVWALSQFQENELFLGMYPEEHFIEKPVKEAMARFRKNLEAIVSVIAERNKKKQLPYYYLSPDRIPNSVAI

[8] = biological target: T4, Polyunsaturated fatty acid lipoxygenase ALOX15 (Homo sapiens); remark: listed apart in the source

SMILES | pIC50 [1] | Survival [2] [%] | other results
Cc1ccc(O)c(-c2cc(-c3cccc(Br)c3)[nH]n2)c1 | 5.04 | 18 | 
Cc1ccc(-c2cc(-c3ccc(C)cc3O)[nH]n2)cc1 | < 4.30 |  | 
COc1ccc(-c2cc(-c3ccc(C)cc3)[nH]n2)c(O)c1 | < 4.30 |  | 
Oc1ccccc1-c1cc[nH]n1 | < 4.30 |  | 
COc1ccc(-c2cc(-c3cc(OC)ccc3O)[nH]n2)cc1 | 5.22 | 96 | 
COc1ccc(-c2cc(-c3ccccc3O)[nH]n2)cc1 | 5.00 | 7 | 
Cc1ccc(O)c(-c2cc(-c3cccc(F)c3)[nH]n2)c1 | 5.00 | 49 | 
COc1ccc(O)c(-c2cc(-c3ccc(F)cc3)[nH]n2)c1 | 4.96 | 78 | 
Cc1ccc(O)c(-c2cc(-c3ccccc3C)[nH]n2)c1 | 5.47 | 20 | pIC50 [3]: < 4.30; Kic [4]: 1 µM; pIC50 [5]: < 4.00; pIC50 [6]: < 4.30; pIC50 [7]: < 4.00; Kiuc [8]: 6 µM
COc1ccc(O)c(-c2cc(-c3cccc(Br)c3)[nH]n2)c1 | 5.15 | 70 | 
COc1ccc(C(=O)c2c[nH]nc2-c2cc(C)ccc2O)cc1 | < 4.30 |  | 
Cc1ccccc1-c1cc(-c2ccccc2O)[nH]n1 |  | 76 | 
Cc1ccc(-c2cc(-c3ccccc3C)[nH]n2)c(O)c1 | 5.00 | 71 | 
Oc1ccccc1-c1cc(-c2ccco2)[nH]n1 | 5.15 | 34 | 
COc1ccc(O)c(-c2cc(-c3ccccc3Cl)[nH]n2)c1 |  | 83 | 

More lines, main results first:

pIC50 [1] | SMILES | Survival [2] [%] | other results
< 4.30 | Oc1ccc(Cl)cc1-c1cc(-c2ccccc2Cl)[nH]n1 |  | 
5.15 | Cc1ccccc1-c1cc(-c2ccccc2O)n[nH]1 |  | 
< 4.30 | c1ccc(-c2cc(-c3ccccc3)[nH]n2)cc1 |  | 
< 4.30 | Cc1ccc(O)c(-c2cc(C(=O)NCc3ccccc3)[nH]n2)c1 |  | 
5.18 | COc1ccc(O)c(-c2cc(-c3ccccc3Cl)n[nH]2)c1 |  | 
< 4.30 | Oc1ccc(Br)cc1-c1cc(-c2ccccc2Cl)[nH]n1 |  | 
< 4.30 | Oc1ccc(Br)cc1-c1cc(-c2ccccc2)[nH]n1 |  | 
5.40 | Oc1ccccc1-c1cc(-c2ccccc2Cl)[nH]n1 |  | 
